Here are results for seven molecules from publication PMC11486593 (Biochimica et biophysica acta. General subjects, 2024).

The target of one data set is ShhN protein (Homo sapiens, UniProt Q15465). The experiment in a line: Protein thermal shift assay. Type of data set: binding. Particulars: ShhN 1–2 μM; compounds 1.56 to 50 μM. Summed up: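 Differential scanning fluorimetry uses human ShhN (residues 24–197, 1–2 μM final) mixed with the kit's thermal shift buffer and dye, held on ice, with or without the test compound at 1.56–50 μM. Melt runs at a continuous ramp of […] from 25°C to 97.5°C. ΔTm is the difference in transition midpoint with versus without compound.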
Chain of ShhN protein (Q15465 24-197): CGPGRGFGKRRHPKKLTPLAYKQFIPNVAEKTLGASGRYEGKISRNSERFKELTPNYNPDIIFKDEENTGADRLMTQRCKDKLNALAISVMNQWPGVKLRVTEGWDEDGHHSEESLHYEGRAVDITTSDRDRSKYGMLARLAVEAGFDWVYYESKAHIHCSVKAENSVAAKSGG

Data set [1] concerns ShhN-induced AP activity in C3H10T1/2 cells. The experiment in a line: C3H10T1/2 cell-based assay, inhibition of ShhN-induced alkaline phosphatase. Further details: species or system murine. Particulars: dose response, 5 days. Summed up:
(§1)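 C3H10T1/2 murine embryonic fibroblasts, stimulated for 5 days with an agonist at its EC50 (human ShhN N-terminal domain, residues 24–197, at 2 μg/ml; or Smoothened agonist SAG at 100 nM), with or without the test compound in dose response. Alkaline phosphatase activity is measured as the marker of pathway activation. IC50 is obtained by non-linear regression.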

In data set [2] the test system is SAG-induced AP activity in C3H10T1/2 cells. The experiment in a line: C3H10T1/2 cell-based assay, inhibition of SAG-induced alkaline phosphatase. The conditions noted are these: for Inhibition of SAG-induced AP: C3H10T1/2 cells, SAG at EC50 (100 nM), 5 days; for Cytotoxicity in C3H10T1/2 cells: inferred from lack of effect in the SAG induction assay. On the set-up: species or system murine. Summed up: as §1

Data set [3] has as its system ShhN-induced Gli1 and Ptch1 mRNA in C3H10T1/2 cells. The experiment in a line: qRT-PCR for Gli1 and Ptch1 in C3H10T1/2 cells, ShhN-mediated induction. Type of data set: cell-based, mouse. The conditions noted are these: 5 days; for Decrease of ShhN-mediated induction of Gli1 and Ptch1 compared to ShhN treatment alone: 50 μM compound; for Inhibition of ShhN-induced GLI1 and Ptch1 mRNA: 50 μM for compounds 4, 21 and 24, 10 μM for robotnikinin.

Data set [4] deals with SAG-induced Gli1 and Ptch1 mRNA in C3H10T1/2 cells. The experiment in a line: qRT-PCR for Gli1 and Ptch1 in C3H10T1/2 cells, SAG-mediated induction. The data set is classed as cell-based, mouse. Particulars: 5 days, 50 μM for compounds 4, 21 and 24, 10 μM for robotnikinin.
Another data set has as its target ShhN/heparin binding (Homo sapiens, UniProt Q15465). The experiment in a line: Solid-phase ShhN/heparin binding assay. The conditions noted are these: for ShhN/flu-heparin binding IC50 of known compounds: compounds known to bind Shh, heparin binding domains or heparin, Fig. 3B.
For a further data set, the system named is C3H10T1/2 cells. The experiment in a line: Induction of AP activity in C3H10T1/2 cells by agonists. The data set is classed as cell-based, murine. The conditions noted are these: read-out: EC50 for induction of AP activity, 5 days. A digest of the protocol: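 C3H10T1/2 murine embryonic fibroblasts are cultured for 24 h, then exposed to varying concentrations of ShhN protein or SAG for 5 days. Alkaline phosphatase induction is read as the activation marker, and EC50 is fitted by non-linear regression. A ShhN dose-response curve is run on every plate as an internal control.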

Chain of ShhN/heparin binding (Q15465 24-197): as above

As for `Cc1ccc(C(=O)Nc2ccc(S(=O)(=O)O)c3cc(S(=O)(=O)O)cc(S(=O)(=O)O)c23)cc1NC(=O)c1cccc(NC(=O)Nc2cccc(C(=O)Nc3cc(C(=O)Nc4ccc(S(=O)(=O)O)c5cc(S(=O)(=O)O)cc(S(=O)(=O)O)c45)ccc3C)c2)c1` [Suramin, reference compound], the “Tm shift (ΔTm) on binding to ShhN” value on ShhN protein came to 0.73 °C. In data set [1], the “Block of ShhN-mediated AP induction” value is on record as “blocked”.
As for `CCc1ccc(C2=C/C(=C/c3ccco3)C(=O)O2)cc1` [Compound 4, (3Z)-5-(4-Ethylphenyl)-3-(furan-2-ylmethylidene) furan-2-one], the “Tm shift (ΔTm) on binding to ShhN” value on ShhN protein turned out to be 1.58 °C. Further, in data set [2], the “Inhibition of SAG-induced AP” value is on record as “not SAG induction of AP” and the “Cytotoxicity in C3H10T1/2 cells” value was “not cytotoxic”. Moreover, in data set [3], the “Decrease of ShhN-mediated induction of Gli1 and Ptch1 compared to ShhN treatment alone” value is 6–7 fold; the “Inhibition of ShhN-induced GLI1 and Ptch1 mRNA” value is reported as “significantly blocked”. The “Inhibition of SAG-induced GLI1 and Ptch1 mRNA” value in data set [4] is “did not decrease”.
What is called IC50 is the concentration that inhibits the measured activity by half. Consider `O=C1NC(=S)N(c2ccc(F)cc2)C(=O)C1=Cc1ccco1` [Compound 7, 1-(4-Fluoro-phenyl)-5-furan-2-ylmethylene-2-thioxo-dihydro-pyrimidine-4,6-dione], for which, on ShhN/heparin binding, the IC50 is 17.5 µM.
With `Cc1cc(N)c2cc(NC(=O)Nc3ccc4nc(C)cc(N)c4c3)ccc2n1` [surfen, Surfen], the “ShhN/flu-heparin binding IC50 of known compounds” value at ShhN/heparin binding is recorded as “did not block binding”.
In the case of `O=C(C[C@@H]1C/C=C/CCC(=O)O[C@H](c2ccccc2)CNC1=O)NCc1ccc(Cl)cc1` [Robotnikinin, reference compound], the “Tm shift (ΔTm) on binding to ShhN” value at ShhN protein was 0.85 °C. The “Block of ShhN-mediated AP induction” value in data set [1] is recorded as “able to block ShhN-”. For the same molecule, the “Inhibition of SAG-induced AP” value in data set [2] was “not SAG-mediated AP induction”. For the same molecule, the “ShhN/flu-heparin binding IC50 of known compounds” value at ShhN/heparin binding was “did not block binding”. In addition, the “Inhibition of ShhN-induced GLI1 and Ptch1 mRNA” value in data set [3] is recorded as “blocked”. Besides, the “Inhibition of SAG-induced GLI1 and Ptch1 mRNA” value in data set [4] was “did not block”.
On to `O=C(NCCNC1CCCC1)c1cccs1` [Compound 24, N-[2-(Cyclopentylamino)ethyl] thiophene-2-carboxamide], for which the “Tm shift (ΔTm) on binding to ShhN” value on ShhN protein worked out at 0.85 °C. Further, in data set [2], the “Inhibition of SAG-induced AP” value is listed as “not SAG induction of AP” and the “Cytotoxicity in C3H10T1/2 cells” value is “not cytotoxic”. In data set [3], the “Decrease of ShhN-mediated induction of Gli1 and Ptch1 compared to ShhN treatment alone” value is 6–7 fold; the “Inhibition of ShhN-induced GLI1 and Ptch1 mRNA” value is given as “significantly blocked”. In data set [4], the “Inhibition of SAG-induced GLI1 and Ptch1 mRNA” value is “did not decrease”.
By EC50 is commonly meant the concentration giving half of the maximal effect. `CNC1CCC(N(Cc2cccc(-c3ccncc3)c2)C(=O)c2sc3ccccc3c2Cl)CC1` (centres unmarked) [SAG]: the EC50 in the data set on C3H10T1/2 cells amounted to 0.1 µM.
